Measurements as given in ChEMBL document CHEMBL3758076, “Azaphilones from an Acid Mine Extremophile Strain of a Pleurostomophora sp” (J Nat Prod, 2015).
Calls of active or inactive are those of the source. The calls are words filed in the database; no cut-off is given here.

Assays:
[1] = tested on: MOLT-4; assay: (§1) Cytotoxicity against human MOLT4 cells after 96 hrs by Hoechst-staining based nuclei image analysis; format: functional
[2] = tested on: MOLT-4; assay: Cytotoxicity against human MOLT4 cells at 1 to 10 uM after 72 hrs by Alamar Blue viability assay; format: functional, cell-based
[3] = tested on: SR; assay: Cytotoxicity against human SR cells after 96 hrs by Hoechst-staining based nuclei image analysis; format: functional
[4] = tested on: CCRF-CEM; assay: Cytotoxicity against human CCRF-CEM cells at 1 to 10 uM after 72 hrs by Alamar Blue viability assay; format: functional, cell-based
[5] = tested on: SR; assay: Cytotoxicity against human SR cells at 1 to 10 uM after 72 hrs by Alamar Blue viability assay; format: functional, cell-based
[6] = tested on: RPMI-8226; assay: (§2) Cytotoxicity against human RPMI8226 cells after 96 hrs by Hoechst-staining based nuclei image analysis; format: functional
[7] = tested on: LOX IMVI; assay: Cytotoxicity against human LOXIMVI cells at 1 to 10 uM after 72 hrs by Alamar Blue viability assay; format: functional, cell-based
[8] = tested on: RPMI-8226; assay: Cytotoxicity against human RPMI8226 cells at 1 to 10 uM after 72 hrs by Alamar Blue viability assay; format: functional, cell-based
[9] = tested on: LOX IMVI; assay: Cytotoxicity against human LOXIMVI cells after 96 hrs by Hoechst-staining based nuclei image analysis; format: functional
[10] = tested on: THP-1; assay: Antiinflammatory activity in human THP1 cells assessed as suppression of LPS and TiO2-induced IL-33 production at 10 uM after 24 hrs by induced inflammasome assay; format: functional, cell-based
Outline: (§3)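 THP-1 cells stimulated with bacterial LPS plus titanium dioxide (TiO2) to drive proinflammatory cytokine output and NLRP3 inflammasome assembly. Compounds were added to the induced cells, and IL-6, IL-33, TNF-α and IL-1β production was then measured.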

[11] = tested on: THP-1; assay: Antiinflammatory activity in human THP1 cells assessed as suppression of LPS and TiO2-induced IL-1beta production at 100 uM after 24 hrs by induced inflammasome assay; format: functional, cell-based; outline: as §3
[12] = target: Stromelysin-1 (Homo sapiens, UniProt P08254); assay: Inhibition of MMP-3 (unknown origin)
Chain of Stromelysin-1 (P08254 whole entry): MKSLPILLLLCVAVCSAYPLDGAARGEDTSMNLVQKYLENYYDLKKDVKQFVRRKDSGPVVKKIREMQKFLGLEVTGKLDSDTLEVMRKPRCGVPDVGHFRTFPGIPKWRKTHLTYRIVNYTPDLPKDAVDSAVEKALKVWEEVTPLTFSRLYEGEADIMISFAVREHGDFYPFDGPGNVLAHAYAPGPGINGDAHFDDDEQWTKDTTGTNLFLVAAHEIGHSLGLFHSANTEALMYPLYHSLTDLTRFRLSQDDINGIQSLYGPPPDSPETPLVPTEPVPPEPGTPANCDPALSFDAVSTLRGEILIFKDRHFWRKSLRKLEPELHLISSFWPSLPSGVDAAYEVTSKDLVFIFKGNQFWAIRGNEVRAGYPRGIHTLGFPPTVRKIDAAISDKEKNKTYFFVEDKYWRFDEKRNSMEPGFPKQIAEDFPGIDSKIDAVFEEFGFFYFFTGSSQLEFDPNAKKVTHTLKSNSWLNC

[13] = tested on: THP-1; assay: (§4) Antiinflammatory activity in human THP1 cells assessed as suppression of LPS and TiO2-induced IL-1beta production at 10 uM after 24 hrs by induced inflammasome assay; format: functional; outline: as §3
[14] = tested on: THP-1; assay: Antiinflammatory activity against human THP1 cells assessed as suppression of LPS and TiO2-induced IL-6 production at 100 uM after 24 hrs by induced inflammasome assay; format: functional, cell-based; outline: as §3
[15] = tested on: THP-1; assay: Antiinflammatory activity against human THP1 cells assessed as suppression of LPS and TiO2-induced IL-33 production at 100 uM after 24 hrs by induced inflammasome assay; format: functional, cell-based; outline: as §3
[16] = tested on: THP-1; assay: (§5) Antiinflammatory activity in human THP1 cells assessed as suppression of LPS and TiO2-induced TNF-alpha production at 10 uM after 24 hrs by induced inflammasome assay; format: functional; outline: as §3
[17] = target: T1, Caspase-1 (Homo sapiens, UniProt P29466); assay: Inhibition of caspase-1 (unknown origin)
T1 sequence (P29466 whole entry): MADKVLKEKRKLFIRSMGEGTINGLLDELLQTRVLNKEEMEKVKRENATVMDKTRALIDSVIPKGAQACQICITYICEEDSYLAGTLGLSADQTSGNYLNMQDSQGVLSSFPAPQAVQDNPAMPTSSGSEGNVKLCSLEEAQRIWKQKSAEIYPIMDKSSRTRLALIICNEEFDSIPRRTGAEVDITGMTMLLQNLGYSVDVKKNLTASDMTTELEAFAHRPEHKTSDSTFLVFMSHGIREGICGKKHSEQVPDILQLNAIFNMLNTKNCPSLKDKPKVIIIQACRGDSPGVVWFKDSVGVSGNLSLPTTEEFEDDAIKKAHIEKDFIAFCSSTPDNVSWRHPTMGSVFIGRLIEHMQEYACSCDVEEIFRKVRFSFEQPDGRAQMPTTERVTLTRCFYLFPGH

[18] = tested on: THP-1; assay: Antiinflammatory activity against human THP1 cells assessed as suppression of LPS and TiO2-induced TNF-alpha production at 100 uM after 24 hrs by induced inflammasome assay; format: functional, cell-based; outline: as §3
[19] = tested on: THP-1; assay: Antiinflammatory activity in human THP1 cells assessed as suppression of LPS and TiO2-induced IL-6 production at 10 uM after 24 hrs by induced inflammasome assay; format: functional, cell-based; outline: as §3
[20] = as §4; format: functional, THP-1; outline: as §3
[21] = Cytotoxicity against human RPMI8226 cells after 72 hrs by Alamar Blue viability assay; format: functional; settings: RPMI-8226, 72 h
[22] = tested on: SR; assay: Cytotoxicity against human SR cells after 72 hrs by Alamar Blue viability assay; format: functional
[23] = Cytotoxicity against human LOXIMVI cells after 72 hrs by Alamar Blue viability assay; format: functional; settings: LOX IMVI
[24] = tested on: CCRF-CEM; assay: Cytotoxicity against human CCRF-CEM cells after 72 hrs by Alamar Blue viability assay; format: functional
[25] = as §1; format: functional; settings: MOLT-4, 96 h
[26] = tested on: CCRF-CEM; assay: Cytotoxicity against human CCRF-CEM cells after 96 hrs by Hoechst-staining based nuclei image analysis; format: functional
[27] = tested on: Y79; assay: Cytotoxicity against human Y79 cells after 72 hrs by Alamar Blue viability assay; format: functional, cell-based; settings: Y79, 72 h
[28] = as §2; format: functional; settings: RPMI-8226, 96 h
[29] = as §5; format: functional, THP-1; outline: as §3
[30] = tested on: Y79; assay: Cytotoxicity against human Y79 cells after 96 hrs by Hoechst-staining based nuclei image analysis; format: functional, cell-based; settings: Y79, 96 h
[31] = Cytotoxicity against human MOLT4 cells after 72 hrs by Alamar Blue viability assay; format: functional; settings: MOLT-4, 72 h

| IC50 [12] | IC50 [17] | Structure (SMILES) | Activity [1] | Activity [2] | Activity [3] | Activity [4] | Activity [5] | Activity [6] | Activity [7] | Activity [8] | Activity [9] | Activity [10] | Activity [19] | other results |
| --- | --- | --- | --- | --- | --- | --- | --- | --- | --- | --- | --- | --- | --- | --- |
| – | – | CCCCCCCCCC(=O)C[C@@H]1C2=COC(C[C@H](C)O)=CC2=CC(=O)[C@]1(C)O | inactive | inactive | inactive | inactive | inactive | inactive | inactive | inactive | inactive | – | – | – |
| 130 µM | 150 µM | CCCCCCCCCC(=O)[C@@H]1C(=O)O[C@@]2(C)C(=O)C=C3C=C(C[C@H](C)O)OC=C3[C@@H]12 | inactive | inactive | inactive | inactive | inactive | inactive | inactive | inactive | inactive | inactive | inactive | Activity [11]: Active; Activity [13]: inactive; Activity [14]: Active; Activity [15]: Active; Activity [16]: inactive; Activity [18]: Active |
| 15 µM | 25 µM | CCCCCCCCCC(=O)[C@@]12O[C@@]13C1=COC(C[C@H](C)O)=CC1=CC(=O)[C@]3(C)OC2=O | – | – | – | – | – | – | – | – | – | Active | Active | Activity [20]: 95%; GI50 [21]: 10 µM; GI50 [22]: 10 µM; GI50 [23]: 10 µM; GI90 [24]: 10 µM; GI50 [25]: 10 µM; GI90 [26]: 10 µM; IC50 [27]: 1.1 µM; GI50 [3]: 10 µM; GI50 [28]: 10 µM; Activity [29]: 95%; IC50 [30]: 1.1 µM; GI50 [31]: 10 µM |
| 45 µM | 50 µM | CCCCCCCCCC(=O)C1=C2C=C3C=C(C[C@H](C)O)N(CCO)C=C3C(=O)[C@]2(C)OC1=O | – | – | – | – | – | – | – | – | – | – | – | – |
